Source: ChEMBL document CHEMBL3232908, “Guanacastane diterpenoids from the plant endophytic fungus Cercospora sp” (J Nat Prod, 2014)
pIC50: −log10 of the molar value. Active and inactive are the calls of the source. No cut-off for these calls is given here.

Tests used:
HeLa [1] = test: Cytotoxicity against human HeLa cells at 50 uM after 48 hrs by MTS assay; format: functional, cell-based
Procedure, shortened: (§1)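 Cells seeded at 2−5 × 10^3 per well by growth rate and allowed to attach overnight. Medium then replaced with medium holding test compound or 0.1% DMSO, made by serial dilution of 100 mM DMSO stocks. Incubated 48 h at 37 °C in humidified 5% CO2. MTS added, 90 min at 37 °C in the dark, absorbance read at 490 nm. Run in triplicate.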

A549 [2] = test: Cytotoxicity against human A549 cells at 50 uM after 48 hrs by MTS assay; format: functional, cell-based; procedure, shortened: as §1
MCF7 [3] = test: Cytotoxicity against human MCF7 cells at 50 uM after 48 hrs by MTS assay; format: functional, cell-based; procedure, shortened: as §1
HCT-116 [4] = test: Cytotoxicity against human HCT116 cells at 50 uM after 48 hrs by MTS assay; format: functional, cell-based; procedure, shortened: as §1
T-24 = test: Cytotoxicity against human T24 cells at 50 uM after 48 hrs by MTS assay; format: functional, cell-based; procedure, shortened: as §1
HeLa [5] = test: Cytotoxicity against human HeLa cells after 48 hrs by MTS assay; format: functional, cell-based; procedure, shortened: as §1
A549 [6] = test: Cytotoxicity against human A549 cells after 48 hrs by MTS assay; format: functional, cell-based; conditions: A549, 48 h; procedure, shortened: as §1
MCF7 [7] = test: Cytotoxicity against human MCF7 cells after 48 hrs by MTS assay; format: functional, cell-based; conditions: MCF7, 48 h; procedure, shortened: as §1
HCT-116 [8] = test: Cytotoxicity against human HCT116 cells after 48 hrs by MTS assay; format: functional, cell-based; conditions: HCT-116, 48 h; procedure, shortened: as §1
[9] = Cytotoxicity against human T24 cells after 48 hrs by MTS assay; format: functional, cell-based; conditions: T-24, 48 h; procedure, shortened: as §1
HCT-116 [10] = test: Induction of autophagy in human HCT116 cells assessed as accrual of membrane vacuoles and autophagosome-like structure with double-membrane sturctures formation at 10 uM after 2 hrs by electron microscopy; format: functional, cell-based
Procedure, shortened: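 HCT116 cells in RPMI-1640 treated 2 h. Cells washed three times with PBS, trypsinized and pelleted. Pellets fixed overnight in 4% paraformaldehyde at 4 °C, postfixed 1 h at room temperature in 1% OsO4 in cacodylate buffer, dehydrated stepwise in ethanol, rinsed in propylene oxide and embedded in Spurr resin. Thin sections examined by transmission electron microscopy.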

HCT-116 [11] = test: Induction of autophagy in human HCT116 cells transfected with plasmid expressing GFP-LC3 at 10 uM by DAPI staining based fluorescence microscopy; format: functional, cell-based
Procedure, shortened: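 HCT116 cells transfected with a GFP-LC3 plasmid. Transfection was 12 h by the legend and 24 h by the methods. Cells then incubated at 37 °C in RPMI-1640 with test compound or 1/1000 DMSO, fixed and stained with DAPI. GFP-LC3 puncta imaged by confocal fluorescence microscopy.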

HCT-116 [12] = test: Induction of autophagy in human HCT116 cells assessed as increase in ratio of LC3-II to actin expression at 2.5 uM after 2 hrs by Western blot analysis relative to control; format: functional
Procedure, shortened: (§2)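 HCT116 colon carcinoma cells were grown in RPMI-1640 with fetal bovine serum and antibiotics, split overnight to 50% confluence, then dosed. Cells were lysed in 50 mM Tris-HCl pH 7.4, 2 mM EDTA, 2 mM EGTA, 1 mM DTT, 1% Triton X-100 and protease inhibitors. SDS-PAGE and PVDF blot used polyclonal anti-LC3, anti-actin and ECL. LC3-II/actin was measured by densitometry, representative of three experiments.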

HCT-116 [13] = test: Induction of autophagy in human HCT116 cells assessed as increase in ratio of LC3-II to actin expression at 5 uM after 2 hrs by Western blot analysis relative to control; format: functional; procedure, shortened: as §2
HCT-116 [14] = test: Induction of autophagy in human HCT116 cells assessed as increase in ratio of LC3-II to actin expression at 10 uM after 2 hrs by Western blot analysis relative to control; format: functional; procedure, shortened: as §2

| Structure (SMILES) | Activity (HeLa [1]) | Activity (A549 [2]) | Activity (MCF7 [3]) | Activity (HCT-116 [4]) | Activity (T-24) | pIC50 (HeLa [5]) | pIC50 (A549 [6]) | pIC50 (MCF7 [7]) | pIC50 (HCT-116 [8]) | pIC50 [9] | Activity (HCT-116 [10]) | Activity (HCT-116 [11]) | Ratio (HCT-116 [12]) | Ratio (HCT-116 [13]) | Ratio (HCT-116 [14]) |
| --- | --- | --- | --- | --- | --- | --- | --- | --- | --- | --- | --- | --- | --- | --- | --- |
| CC(C)[C@H]1CC(=O)C2=CC3=C(CO)C(=O)C(O)=C[C@@]3(C)CC[C@@]21C | inactive | inactive | inactive | inactive | inactive | – | – | – | – | – | – | – | – | – | – |
| CC1=C2C=C3C(=O)C(O)=C([C@H](C)CO)[C@@]3(C)CC[C@]2(C)C[C@@H](O)C1=O | inactive | inactive | inactive | inactive | inactive | – | – | – | – | – | – | – | – | – | – |
| C[C@H](CO)[C@H]1CC(=O)[C@@H]2[C@H]3OCC4=C3[C@@](C)(CCC4=O)CC[C@]12C | inactive | inactive | inactive | inactive | inactive | – | – | – | – | – | – | – | – | – | – |
| CC(C)C1=C(O)C(=O)C2=CC3=C(CCC4=C5CC6=C(O)C(=O)[C@H](C(C)C)[C@@]6(C)CC[C@]5(C)C[C@@H](O)C4=O)C(=O)[C@H](O)C[C@@]3(C)CC[C@@]21C | – | – | – | – | – | 4.71 | 4.53 | 4.34 | 4.67 | 5.09 | Active | Active | 1.2 | 1.3 | 1.4 |
| CC(C)C1=C(O)C(=O)C2=CC3=C(CCC4=C5C=C6C(=O)C(O)=C(C(C)C)[C@@]6(C)CC[C@]5(C)C[C@@H](O)C4=O)C(=O)[C@H](O)C[C@@]3(C)CC[C@@]21C | inactive | inactive | inactive | inactive | inactive | – | – | – | – | – | – | – | – | – | – |
| CC(C)C1=C(O)C(=O)C2=CC3=C(CO)C(=O)[C@H](O)C[C@@]3(C)CC[C@@]21C | inactive | inactive | inactive | inactive | inactive | – | – | – | – | – | – | – | – | – | – |
